The text below walks through data of ChEMBL document CHEMBL2401709 (J Med Chem, 2013).

pIC50: −log10 of the molar value. Activity calls are given as the source filed them. The rule behind the calls is not given here. Bounds are passed on as bounds.

The test system of one assay is HeLa. Description: Cytotoxicity against human HeLa cells assessed as growth inhibition after 72 hrs by calcein AM staining-based fluoroscence assay. Type of assay: functional, cell-based.
A further assay concerns HCT-116. Description: Cytotoxicity against human HCT116 cells assessed as growth inhibition after 72 hrs by calcein AM staining-based fluoroscence assay. Type of assay: functional, cell-based. As to conditions: HCT-116, 72 h.
In a further assay the test system is HOS. Put plainly: Cytotoxicity against human HOS cells assessed as growth inhibition after 72 hrs by calcein AM staining-based fluoroscence assay. It counts as functional, cell-based.
Assay [1] concerns G-361. Put plainly: Cytotoxicity against human G361 cells assessed as growth inhibition after 72 hrs by calcein AM staining-based fluoroscence assay. It counts as functional, cell-based. Particulars: G-361, 72 h.
For a further assay, the system named is MCF7. Put plainly: Cytotoxicity against human MCF7 cells assessed as growth inhibition after 72 hrs by calcein AM staining-based fluoroscence assay. It counts as functional, cell-based. As to conditions: MCF7, 72 h.
The subject of the next assay is K562. Put plainly: Cytotoxicity against human K562 cells assessed as growth inhibition after 72 hrs by calcein AM staining-based fluoroscence assay. Type of assay: functional, cell-based. Particulars: K562, 72 h.
Assay [2] deals with Cyclin-dependent kinase 1 (Homo sapiens, UniProt P06493). Description: Inhibition of human recombinant CDK1.
Chain of Cyclin-dependent kinase 1 (P06493 whole entry): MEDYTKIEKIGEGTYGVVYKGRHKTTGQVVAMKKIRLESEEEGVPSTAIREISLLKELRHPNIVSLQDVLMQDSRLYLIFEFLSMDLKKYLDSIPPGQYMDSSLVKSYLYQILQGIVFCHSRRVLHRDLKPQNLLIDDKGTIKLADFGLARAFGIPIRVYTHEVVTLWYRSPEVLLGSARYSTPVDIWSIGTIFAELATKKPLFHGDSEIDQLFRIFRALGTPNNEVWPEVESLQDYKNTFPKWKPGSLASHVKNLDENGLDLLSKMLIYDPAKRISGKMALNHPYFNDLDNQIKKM
Assay [3] concerns the target Cyclin-dependent kinase 2/cyclin E1 (Homo sapiens, UniProt P24941). Put plainly: Inhibition of human recombinant CDK2/Cyclin E expressed in baculovirus infected sf9 cells using histone H1 as substrate.
For assay [4], the system named is G-361. Put plainly: Induction of apoptosis in human G361 cells assessed as decrease in Mcl-1 at 300 nM after 24 hrs by immunoblotting analysis. It counts as functional, cell-based. The method, boiled down: (§1)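 Treated G361 cells harvested into Laemmli sample buffer. Proteins resolved by SDS-PAGE and blotted to nitrocellulose. Membranes blocked, probed overnight with specific primary antibodies, then peroxidase-conjugated secondaries. ECL detection by CCD camera. Actin served as loading control.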
A general note: Immunoblotting shows a protein as a band on a membrane.

For assay [5], the target named is Cyclin-dependent kinase 9 (Homo sapiens) (UniProt P50750). Put plainly: Inhibition of CDK9-mediated RNA polymerase 2 phosphorylation at ser2 in human G361 cells at 300 nM after 24 hrs by immunoblotting analysis. It counts as cell-based. Particulars: G-361. The procedure, abridged: as §1
Chain of Cyclin-dependent kinase 9 (Homo sapiens) (P50750 whole entry): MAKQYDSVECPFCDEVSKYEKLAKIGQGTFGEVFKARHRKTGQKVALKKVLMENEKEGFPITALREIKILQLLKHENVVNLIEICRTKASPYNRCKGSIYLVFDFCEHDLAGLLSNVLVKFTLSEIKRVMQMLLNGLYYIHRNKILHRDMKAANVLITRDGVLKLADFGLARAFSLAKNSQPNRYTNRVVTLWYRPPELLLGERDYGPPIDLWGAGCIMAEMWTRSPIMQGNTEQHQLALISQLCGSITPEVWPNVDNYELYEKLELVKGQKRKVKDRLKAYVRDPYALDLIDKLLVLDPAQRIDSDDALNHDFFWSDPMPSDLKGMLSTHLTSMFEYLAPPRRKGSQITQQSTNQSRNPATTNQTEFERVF
A further assay concerns the target CDK2/CDK4 (Homo sapiens) (UniProt P11802+P24941). Put plainly: Inhibition of CDK2/4-mediated retinoblastoma protein phosphorylation at ser780 in human G361 cells at 300 nM after 24 hrs by immunoblotting analysis. Type of assay: cell-based. As to conditions: G-361. The method, boiled down:
as §1

Assay [6] relates to G-361. Description: Induction of apoptosis in human G361 cells assessed as decrease in Mcl-1 protein level at 300 nM after 24 hrs by immunoblotting analysis. It counts as functional, cell-based. The method, boiled down: as §1
Assay [7] deals with G-361. Put plainly: Induction of apoptosis in human G361 cells assessed as induction of PARP-1 clevage at 300 nM after 24 hrs by immunoblotting analysis. Type of assay: functional, cell-based. The procedure, abridged:
as §1

The subject of assay [8] is G-361. Put plainly: Induction of apoptosis in human G361 cells assessed as induction of caspase-9 clevage at 300 nM after 24 hrs by immunoblotting analysis. It counts as functional, cell-based. The procedure, abridged: as §1
Assay [9] deals with G-361. Put plainly: Induction of apoptosis in human G361 cells assessed as induction of caspase-3 clevage at 300 nM after 24 hrs by immunoblotting analysis. Type of assay: functional, cell-based. The method, boiled down:
as §1

Assay [10] relates to G-361. Description: Induction of apoptosis in human G361 cells assessed as induction of caspase-7 clevage at 300 nM after 24 hrs by immunoblotting analysis. It counts as functional, cell-based. The procedure, abridged:
as §1

Assay [11] concerns G-361. Put plainly: Induction of apoptosis in human G361 cells assessed as caspase 9 activation using Ac-DEHD-AMC as substrate at 300 nM after 24 hrs by fluorimetry assay. Particulars: in the assay text read “Ac-LEHD-AMC” for “Ac-DEHD-AMC”. Type of assay: functional, cell-based. The method, boiled down: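 G361 lysates were made in CHAPS extraction buffer, pH 7.4, clarified at 10000g, and protein-equalized. They were incubated 24 h with 100 μM Ac-LEHD-AMC in 100 mM HEPES pH 7.5, 0.5 mM EDTA, 20% glycerol, 5 mM DTT. AMC fluorescence read at 355/460 nm (ex/em).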

Assay [12] relates to G-361. Description: Induction of apoptosis in human G361 cells assessed as caspase 3/7 activation using Ac-DEVD-AMC as substrate at 300 nM after 24 hrs by fluorimetry assay. It counts as functional, cell-based.
In assay [13] the target is Cyclin-dependent kinase 2/cyclin E1 (Homo sapiens) (UniProt P24864+P24941). Description: Ratio of roscovitine IC50 to compound IC50 for human recombinant CDK2/Cyclin E. It counts as protein-complex assay.

As usually defined, the pIC50 is −log10 of the IC50, conventionally taken in molar units. With `CC(C)(O)CNc1nc(NCc2ccc(-c3ccco3)nc2)c2ncn(C3CCCC3)c2n1`, the pIC50 with HeLa is 6.18; in the assay on HCT-116, 5.90; with HOS, 6.25; with G-361 [1], 5.68; in the assay with MCF7, 5.88; with K562 it was 5.85. Besides, the pIC50 in assay [2] was 6.26; in assay [3], 6.92.
As to `CC(C)(O)CNc1nc(NCc2ccc(-c3ccco3)cc2)c2ncn(C3CCCC3)c2n1`, the pIC50 with HeLa was 4.83; in the assay with HCT-116, 4.78; in the assay on HOS it was 4.67; in the assay on G-361 [1], 4.76; in the assay with MCF7, 4.82; in the assay on K562, 4.77. Further, the pIC50 is less than 6.00 in assay [2] and 6.32 in [3].
`NC1CCC(Nc2nc(NCc3ccc(-c4ccco4)nc3)c3ncn(C4CCCC4)c3n2)CC1` (stereo unspecified): the result in the assay with G-361 [4], in the assay on G-361 [6], with G-361 [7], with G-361 [8], in the assay with G-361 [9] and with G-361 [10] was Active. Moreover, the outcome with G-361 [11] and with G-361 [12] was Active. Also, in assay [5], the “Inhibition of RNA polymerase II Ser2 phosphorylation (qualitative)” value (shortened to “Inhibition … (qualitative)”) was “Active”. Also, on CDK2/CDK4 (Homo sapiens), the inhibition result is “Active”. For the same compound, the pIC50 in the assay with HeLa is 7.52; in the assay on HCT-116, 7.07; in the assay with HOS it was 7.36; in the assay with G-361 [1], 7.01; in the assay with MCF7, 7.48; with K562, 7.17. In addition, in assay [3], the pIC50 is 8.00.
For the compound `NC1CCC(Nc2nc(NCc3ccc(-c4ccoc4)nc3)c3ncn(C4CCCC4)c3n2)CC1` (stereo unspecified), the result in the assay with G-361 [4], with G-361 [6], in the assay on G-361 [7], in the assay on G-361 [8], in the assay with G-361 [9] and in the assay with G-361 [10] was Active. Moreover, the outcome in the assay on G-361 [11] and in the assay on G-361 [12] was Active. The Ratio IC50 in [13] came to 20. Further, the “Inhibition … (qualitative)” value in [5] was “Active”. Also, the inhibition entry on CDK2/CDK4 (Homo sapiens) is “Active”. In addition, the pIC50 in the assay with HeLa is 7.82; in the assay with HCT-116 it was 7.34; in the assay with HOS, 7.62; with G-361 [1] it was 7.01; with MCF7, 7.49; in the assay on K562, 7.25. Also, in [3], the pIC50 was 8.10.
With `NC1CCC(Nc2nc(NCc3ccc(-n4cccn4)cc3)c3ncn(C4CCCC4)c3n2)CC1` (stereo unspecified), the result in the assay on G-361 [4], in the assay with G-361 [6], with G-361 [7], in the assay on G-361 [8], in the assay on G-361 [9] and with G-361 [10] was Active. In addition, the result in the assay with G-361 [11] and in the assay with G-361 [12] was Active. Further, the “Inhibition … (qualitative)” value in assay [5] is “Active”. At CDK2/CDK4 (Homo sapiens), the inhibition result was “Active”. Moreover, the pIC50 in the assay with HeLa is 6.77; in the assay with HCT-116, 6.49; with HOS it was 6.99; in the assay on G-361 [1], 6.66; with MCF7 it was 6.86; in the assay with K562 it was 6.92. Also, the pIC50 in [3] is 7.92.
With `Nc1ccccc1-c1ccc(CNc2nc(NC3CCC(N)CC3)nc3c2ncn3C2CCCC2)cc1` (stereo unspecified), the pIC50 was 5.99 with HeLa; 6.03 in the assay on HCT-116; 5.73 in the assay on HOS; 5.39 in the assay with G-361 [1]; 6.01 in the assay on MCF7; 5.96 with K562. In assay [3], the pIC50 was 7.69.
For `Nc1ccccc1CNc1nc(NC2CCC(N)CC2)nc2c1ncn2C1CCCC1` (stereo unspecified), the pIC50 with HeLa was 5.99; in the assay with HCT-116, 5.64; in the assay with HOS it was 5.69; in the assay on G-361 [1] it was 5.68; in the assay with MCF7, 5.63; in the assay with K562, 5.39. Also, the pIC50 was 7.03 in assay [2] and 7.74 in assay [3].
As to `NC1CCC(Nc2nc(NCc3ccc(-c4ccccc4)nc3)c3ncn(C4CCCC4)c3n2)CC1` (stereo unspecified), the pIC50 in the assay on HeLa was 6.94; with HCT-116, 6.25; in the assay on HOS, 6.69; in the assay with G-361 [1], 6.05; in the assay with MCF7, 6.32; in assay [2], 6.74. The pIC50 in assay [3] was 7.51.
`NC1CCC(Nc2nc(NCc3ccc(-c4ccccc4O)cc3)c3ncn(C4CCCC4)c3n2)CC1` (stereo unspecified): the pIC50 is 5.38 in the assay on HeLa; 5.36 with HCT-116; 5.94 in the assay on HOS; 5.38 with G-361 [1]; 5.54 in the assay with MCF7; 5.58 in the assay on K562. Also, the pIC50 was 6.11 in [2] and 7.17 in [3].
Consider `NC1CCC(Nc2nc(NCc3cc(Cl)ccc3O)c3ncn(C4CCCC4)c3n2)CC1` (stereo unspecified), for which the pIC50 in the assay with HeLa was 6.12; in the assay on HCT-116, 6.46; with HOS, 6.31; with G-361 [1], 6.41; in the assay on MCF7, 6.37; in the assay with K562, 6.16. The pIC50 was 7.64 in assay [2] and 8.10 in [3].
For `NC1CCC(Nc2nc(NCc3ccc(-c4cccs4)nc3)c3ncn(C4CCCC4)c3n2)CC1` (stereo unspecified), the outcome in the assay with G-361 [4], with G-361 [6], with G-361 [7], with G-361 [8], in the assay with G-361 [9] and with G-361 [10] was Active. Moreover, the result with G-361 [11] and with G-361 [12] was Active. In addition, the Ratio IC50 in [13] is 20. Further, the “Inhibition … (qualitative)” value in [5] is “Active”. In addition, the inhibition entry on CDK2/CDK4 (Homo sapiens) is “Active”. Further, the pIC50 with HeLa is 7.40; in the assay on HCT-116, 7.01; in the assay on HOS, 7.49; with G-361 [1] it was 6.82; in the assay on MCF7, 7.04; in the assay with K562 it was 7.00. In addition, the pIC50 in assay [3] was 8.40.
Take `NC1CCC(Nc2nc(NCc3ccc(-c4cccc(F)c4)nc3)c3ncn(C4CCCC4)c3n2)CC1` (stereo unspecified): the outcome in the assay with G-361 [4], in the assay on G-361 [6], in the assay with G-361 [7], in the assay on G-361 [8], with G-361 [9] and with G-361 [10] was Active. The outcome in the assay on G-361 [11] and in the assay on G-361 [12] was Active. In assay [5], the “Inhibition … (qualitative)” value is “Active”. The inhibition entry at CDK2/CDK4 (Homo sapiens) is “Active”. Also, the pIC50 with HeLa was 7.44; in the assay on HCT-116, 7.13; with HOS, 7.36; with G-361 [1], 7.31; in the assay on MCF7, 7.48; with K562, 7.21. For the same compound, the pIC50 in [3] was 7.85.
For `NC1CCC(Nc2nc(NCc3ccc(-c4ccsc4)nc3)c3ncn(C4CCCC4)c3n2)CC1` (stereo unspecified), the result in the assay with G-361 [4], in the assay with G-361 [6], in the assay with G-361 [7], in the assay with G-361 [8], in the assay on G-361 [9] and with G-361 [10] was Active. Besides, the outcome in the assay on G-361 [11] and in the assay with G-361 [12] was Active. Moreover, the pIC50 in the assay with HeLa is 7.12; with HCT-116, 6.84; in the assay with HOS it was 7.05; in the assay on G-361 [1], 6.57; with MCF7, 7.00; in the assay on K562 it was 6.82. For the same compound, in assay [3], the pIC50 was 7.74.
